Measurements published in publication PMC2937276 (Molecular cancer therapeutics, 2010).
Like-named read-outs stand apart in the source and are kept apart here.

Columns and labels:
[1] = format: in vivo, CD-1 mice; conditions: for Kp: brain and plasma
GBM culture 2414 = assay: XTT cell proliferation assay; format: cell-based, Mouse; conditions: Mus musculus, 36 h
Summary of the method: (§1)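 Primary human or mouse GBM cultures (DMEM, 10% FBS) were seeded at 5000 cells per 96-well well. Cells were cultured with test compound or vehicle for 36 h. Proliferation was read by XTT assay in quadruplicate. IC50 came from nonlinear-regression curve fitting.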

GBM culture 46 = assay: XTT cell proliferation assay; format: cell-based, Mouse; conditions: Mus musculus, 36 h
Summary of the method: as §1

GBM culture 69 = assay: XTT cell proliferation assay; format: cell-based, Mouse; conditions: Mus musculus, 36 h
Summary of the method: as §1

GBM culture 42 = assay: XTT cell proliferation assay; format: cell-based, Mouse; conditions: Mus musculus, 36 h
Summary of the method: as §1

GBM culture 2736 = assay: XTT cell proliferation assay; format: cell-based, Mouse; conditions: Mus musculus, 36 h
Summary of the method: as §1

GBM culture GBM-1 = assay: XTT cell proliferation assay; format: cell-based, Mouse; conditions: Mus musculus, GBM1, 36 h
Summary of the method: as §1

GBM culture 41 = assay: XTT cell proliferation assay; format: cell-based, Mouse; conditions: Mus musculus, 36 h
Summary of the method: as §1

GBM culture 2000 = assay: XTT cell proliferation assay; format: cell-based, Mouse; conditions: Mus musculus, 36 h
Summary of the method: as §1

GBM culture 2227 = assay: XTT cell proliferation assay; format: cell-based, Mouse; conditions: Mus musculus, 36 h
Summary of the method: as §1

GBM culture 2231 = assay: XTT cell proliferation assay; format: cell-based, Mouse; conditions: Mus musculus, 36 h
Summary of the method: as §1

GBM culture 2415 = assay: XTT cell proliferation assay; format: cell-based, Mouse; conditions: Mus musculus, 36 h
Summary of the method: as §1

GBM culture 102 = assay: XTT cell proliferation assay; format: cell-based, Mouse; conditions: Mus musculus, 36 h
Summary of the method: as §1

GBM culture 103 = assay: XTT cell proliferation assay; format: cell-based, Mouse; conditions: Mus musculus, 36 h
Summary of the method: as §1

GBM culture GBM43 = assay: XTT cell proliferation assay; format: cell-based, Human; conditions: Homo sapiens, 36 h
Summary of the method: as §1

GBM culture GBM39 = assay: XTT cell proliferation assay; format: cell-based, Human; conditions: Homo sapiens, GBM39, 36 h
Summary of the method: as §1

GBM culture GBM59 = assay: XTT cell proliferation assay; format: cell-based, Human; conditions: Homo sapiens, 36 h
Summary of the method: as §1

GBM culture GBM6 = assay: XTT cell proliferation assay; format: cell-based, Human; conditions: Homo sapiens, GBM6, 36 h
Summary of the method: as §1

GBM culture GBM12 = assay: XTT cell proliferation assay; format: cell-based, Human; conditions: Homo sapiens, 36 h
Summary of the method: as §1

GBM culture GBM22 = assay: XTT cell proliferation assay; format: cell-based, Human; conditions: Homo sapiens, 36 h
Summary of the method: as §1

GBM culture GBM8 = assay: XTT cell proliferation assay; format: cell-based, Human; conditions: Homo sapiens, 36 h
Summary of the method: as §1

[2] = system: EGFR-driven mouse GBM tumor primary cell cultures (GBM-1 & -2); assay: Cell counting, growth of GBM cell cultures under drug; format: cell-based; conditions: increasing concentrations for 24 hours; 250 nM over time
Summary of the method: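 Mouse primary GBM cultures (GBM-1: wild-type plus vIII EGFR; GBM-2: EGFRvIII), alongside primary mouse astrocytes, kept in DMEM with 10% FBS. Cells exposed to increasing test-compound concentrations for 24 h, or to 250 nM for varying times. Viable cells counted and expressed as percent of untreated cells. Mean of triplicates with S.D.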

[3] = system: Hsp90 client proteins EGFR, Akt, Cdk4 and Cyclin D1; assay: Immunoblot analysis of Hsp90 client proteins in mouse GBM cultures; format: cell-based
Summary of the method: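 Mouse GBM-1 and GBM-2 cultures and primary astrocytes treated with 250 nM test compound for varying times, or for 24 h against vehicle. RIPA lysates with 5 mM Na3VO4 and protease inhibitors. 40 µg resolved by SDS-PAGE onto PVDF, blocked in TBS-T/BSA/milk. Primary antibodies overnight at 4°C, secondary 1:10000 for 1 h at room temperature, ECL detection. Dynamin as control.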

[4] = system: EGFRvIII-driven GBM tumors; assay: Treatment of mice bearing GBM tumors; format: in vivo
Summary of the method: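 Adult (≥3 months) conditional EGFR*/Cdkn2a/Pten/CAG-luc mice under ketamine/xylazine received 250 nL adeno-CMV-Cre stereotaxically into the brain. Tumours were followed by luciferin (225 mg/kg IP) bioluminescence and randomised at the signal threshold. Dosing: 100 mg/kg IP in DMA/Tween 20/Cremophor/saline vehicle, or vehicle alone, thrice weekly ×2 weeks, then twice weekly for >100 days. At 180 days, survivors were perfused with PFA; coronal paraffin sections were H&E-stained. N=5 control, N=4 treated.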

[5] = Hepatotoxicity and toxicity on exposure in mice; format: in vivo
[6] = Brain concentrations of HSP90 inhibitors after a single i.p. injection; conditions: NCR-Nude, mouse, intraperitoneal
[7] = male, CD-1, mouse, brain, iv, 25 mg/kg
[8] = male, CD-1, mouse, brain, iv, 70 mg/kg
[9] = male, CD-1, mouse, plasma, iv, 25 mg/kg
[10] = male, CD-1, mouse, plasma, iv, 70 mg/kg
[11] = repeat dose, 25 mg/kg i.v. every other day

Question: For `O=C1OCC/C=C/CC/C=C/C(=N/OCC(=O)N2CCCCC2)Cc2c(Cl)c(O)cc(O)c21` [NXD30001], which “AUC(0-t)” value ([1]; brain, repeated i.v. injections 25 mg/kg every other day, 7 doses) is on record?
Answer: 940 ng·h/g

Question: What about the “AUC(0-t)” value ([1]; brain, single i.v. injection 70 mg/kg) of the same compound?
Answer: 1073 ng·h/g

Question: What about the Kp ([1]; male, CD-1, mouse, iv, 25 mg/kg) of the same compound?
Answer: 0.135

Question: What about the Kp ([1]; male, CD-1, mouse, iv, 70 mg/kg) of the same compound?
Answer: 0.201

Question: What about the Cmax [1, 7] of the same compound?
Answer: 210 ng/g

Question: What about the Tmax [1, 7] of the same compound?
Answer: 0.25 h

Question: What about the half-life [1, 7] of the same compound?
Answer: 8.99 h

Question: And the Cmax [1, 8]?
Answer: 223 ng/g

Question: And the Tmax [1, 8]?
Answer: 0.5 h

Question: And the half-life [1, 8]?
Answer: 4.07 h

Question: And the AUC(0-t) [1, 9]?
Answer: 6960 ng·h/mL

Question: And the C0 at 0.5 h [1, 9]?
Answer: 4530 ng/mL

Question: And the Vd [1, 9]?
Answer: 27.9 L/kg

Question: What about the clearance [1, 9] of the same compound?
Answer: 59.8 mL/min/kg

Question: What about the half-life [1, 9] of the same compound?
Answer: 5.4 h

Question: What about the AUC(0-t) [1, 10] of the same compound?
Answer: 5350 ng·h/mL

Question: What about the C0 [1, 10] of the same compound?
Answer: 2140 ng/mL

Question: What about the Vd [1, 10] of the same compound?
Answer: 51.5 L/kg

Question: What about the clearance [1, 10] of the same compound?
Answer: 217 mL/min/kg

Question: What about the half-life [1, 10] of the same compound?
Answer: 2.74 h

Question: And the “concentration detected in brain prior to the last dose” value [1, 11]?
Answer: less than 10 ng/g

Question: What about the “concentration detected in plasma prior to the last dose” value [1, 11] of the same compound?
Answer: less than 10 ng/mL

Question: And the IC50 (GBM culture 2414)?
Answer: 31.7 ± 4.9 nM

Question: What about the IC50 (GBM culture 46) of the same compound?
Answer: 54.3 ± 12.5 nM

Question: And the IC50 (GBM culture 69)?
Answer: 73.4 ± 2.5 nM

Question: What about the IC50 (GBM culture 42) of the same compound?
Answer: 73.8 ± 0.7 nM

Question: What about the IC50 (GBM culture 2736) of the same compound?
Answer: 77.6 ± 2.8 nM

Question: And the IC50 (GBM culture GBM-1)?
Answer: 78.3 ± 8.3 nM

Question: And the IC50 (GBM culture 41)?
Answer: 80.2 ± 5.9 nM

Question: What about the IC50 (GBM culture 2000) of the same compound?
Answer: 115 ± 9.4 nM

Question: What about the IC50 (GBM culture 2227) of the same compound?
Answer: 134 ± 7.7 nM

Question: And the IC50 (GBM culture 2231)?
Answer: 146 ± 3.7 nM

Question: And the IC50 (GBM culture 2415)?
Answer: 251 ± 57.7 nM

Question: And the IC50 (GBM culture 102)?
Answer: 360 ± 21.6 nM

Question: And the IC50 (GBM culture 103)?
Answer: 576 ± 14.8 nM

Question: And the IC50 (GBM culture GBM43)?
Answer: 86.3 ± 0.2 nM

Question: And the IC50 (GBM culture GBM39)?
Answer: 111.6 ± 1 nM

Question: And the IC50 (GBM culture GBM59)?
Answer: 232 ± 13.2 nM

Question: And the IC50 (GBM culture GBM6)?
Answer: 1220 ± 35.1 nM

Question: And the IC50 (GBM culture GBM12)?
Answer: 2330 ± 60 nM

Question: What about the IC50 (GBM culture GBM22) of the same compound?
Answer: 5260 ± 152 nM

Question: What about the IC50 (GBM culture GBM8) of the same compound?
Answer: 5690 ± 450 nM

Question: What about the “inhibition of GBM cell growth” value [2] of the same compound?
Answer: dose and time dependent inhibition of GBM cell growth

Question: What about the “Hsp90 client protein levels (western blot)” value ([3]; GBM-1 & -2 cultures, 250 nM for the indicated times) of the same compound?
Answer: degradation of the Hsp90 client proteins EGFR, Akt, Cdk4 and Cyclin D1

Question: What about the “Hsp90 client protein levels (western blot)” value ([3]; mouse primary GBM culture cells, 250 nM, 24 hours) of the same compound?
Answer: deplete the Hsp90 client proteins EGFR, Akt, Cdk4 and CyclinD1

Question: And the “effect on survival (Kaplan-Meier)” value ([4]; 100 mg/kg i.p. thrice weekly (X2) then twice weekly, versus vehicle)?
Answer: statistically significant prolongation in survival

Question: And the “survival of treated animals” value ([4]; half of the treated animals, 100 mg/kg i.p. thrice weekly (X2) then twice weekly, N=4 treated)?
Answer: > 180 days

Question: What about the “histological analysis of H&E stained brain sections of surviving animals” value ([4]; surviving treated animals, after 180 days) of the same compound?
Answer: few remaining tumor cell clusters

Question: And the “toxicity observed in the treated animals” value ([5]; GBM-bearing mice treated with 100 mg/kg i.p.)?
Answer: absence of toxicity

Question: What about the hepatotoxicity ([5]; short and long term exposure in mice, data not shown and ref 13) of the same compound?
Answer: does not result in hepatotoxicity

Question: What about the concentration at 6 h ([6]; 100 mg/kg) of the same compound?
Answer: 676 ng/g

Question: What about the concentration at 12 h ([6]; 100 mg/kg) of the same compound?
Answer: 823 ng/g

Question: And the concentration at 24 h ([6]; 100 mg/kg)?
Answer: 271 ng/g

Question: What about the concentration at 48 h ([6]; 100 mg/kg) of the same compound?
Answer: 10.7 ng/g

Question: What about the concentration at 6 h ([6]; 150 mg/kg) of the same compound?
Answer: 1440 ng/g

Question: And the concentration at 12 h ([6]; 150 mg/kg)?
Answer: 3420 ng/g

Question: What about the concentration at 24 h ([6]; 150 mg/kg) of the same compound?
Answer: 900 ng/g

Question: What about the concentration at 48 h ([6]; 150 mg/kg) of the same compound?
Answer: 116 ng/g
